The source made the active and inactive calls. The calls are words filed in the database; no cut-off is given here.
Tests used:
PC-3 [1] = experiment: Induction of ER stress in human PC3 cells assessed as upregulation of GRP78 after 4 hrs by Western blot analysis; type: functional, cell-based
Outline: (§1)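 PC3 cells in RPMI 1640 with 10% FBS, treated with compound for timed intervals. DMSO vehicle control. Lysis in RIPA buffer, 40 μg protein per lane on SDS-PAGE, transfer to nitrocellulose. Primary antibodies overnight at 4 °C, HRP-secondary 45 min, ECL detection. GAPDH or β-actin used as loading control.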

PC-3 [2] = experiment: Induction of morphological changes in human PC3 cells incubated for 22 hrs after ER stress inhibitor 4-PBA exposure for 2 hrs by phase-contrast microscopic analysis; type: functional, cell-based
Outline: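 PC3 cells pretreated 2 h with 100 μM 4-PBA (ER stress inhibitor), then exposed to agent for a further 22 h. Morphology by phase-contrast microscopy; viability by MTT in parallel.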

PC-3 [3] = experiment: Induction of ER stress in human PC3 cells assessed as upregulation of CHOP after 24 hrs by Western blot analysis; type: functional, cell-based; outline: as §1
PC-3 [4] = experiment: Induction of apoptosis in human PC3 cells assessed as late apoptotic cells at 0.5 uM after 24 hrs by Annexin V-FITC/propidium iodide based flow cytometric analysis (reference value: 1.1 %); type: functional
Outline: (§2)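 PC3 cells exposed to 0.5, 1 or 2 μM for 24 h, then stained with Annexin V-FITC and PI and analyzed by FACSCalibur flow cytometry. Populations assigned as necrotic (Annexin V−/PI+), late apoptotic (double positive), normal (Annexin V−/PI−) and early apoptotic (Annexin V+/PI−). DMSO vehicle control.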

MDA-MB-231 = experiment: Cytotoxicity against human MDA-MB-231 cells assessed as cell growth inhibition after 24 hrs by MTT assay; type: functional, cell-based; conditions: MDA-MB-231, 24 h
Outline: (§3)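 Cells seeded 24 h in RPMI 1640 + 10% FBS. RWPE-1 was kept in K-SFM with bovine pituitary extract and EGF. Cells then exposed to compounds for 24 h at 37 °C, 5% CO2, with DMSO vehicle and docetaxel as positive control. MTT added for 4 h, absorbance read at 570 nm. Triplicate runs, IC50 reported as mean of three experiments.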

PC-3 [5] = experiment: Induction of ER stress in human PC3 cells assessed as activation of XBPI mRNA incubated for 22 hrs after ER stress inhibitor 4-PBA exposure for 2 hrs by Western blot analysis; type: functional, cell-based
Outline: (§4)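 PC3 cells pretreated 2 h with 4-PBA (100 μM), then compound added for a further 22 h. Viability measured by MTT. GRP78 assessed by Western blot, along with XBP1 mRNA splicing analysis. Morphology by phase contrast.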

PC-3 [6] = experiment: Induction of apoptosis in human PC3 cells assessed as early apoptotic cells at 2 uM after 24 hrs by Annexin V-FITC/propidium iodide based flow cytometric analysis (reference value: 2.3 %); type: functional; outline: as §2
K562 = experiment: Cytotoxicity against human K562 cells assessed as cell growth inhibition after 24 hrs by MTT assay; type: functional, cell-based; conditions: K562, 24 h; outline: as §3
PC-3 [7] = experiment: Induction of autophagy in human PC3 cells assessed as conversion of LC3B1 to LC3B2 after 24 hrs by Western blot analysis; type: functional, cell-based; outline: as §1
PC-3 [8] = experiment: Induction of cell cycle arrest in human PC3 cells assessed as accumulation in G2 phase at 2 uM after 24 hrs by […]propidium iodide based flow cytometric analysis (reference value: 16.3 to 25 %); type: functional
PC-3 [9] = experiment: Cytotoxicity in human PC3 cells assessed as reduction in cell viability incubated for 22 hrs after ER stress inhibitor 4-PBA exposure for 2 hrs by MTT assay; type: functional, cell-based; outline: as §4
PC-3 [10] = experiment: Growth inhibition of human PC3 cells at IC30 in presence of MG139 assessed as combination index by MTT assay; type: functional
Outline: (§5)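 PC3 cells incubated with increasing concentrations of compound combined with a second agent (bortezomib or partner compound). Viability determined, combination index calculated: CI < 1 synergism, = 1 additive, > 1 antagonism.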

MCF7 = experiment: Cytotoxicity against human MCF7 cells assessed as cell growth inhibition after 24 hrs by MTT assay; type: functional, cell-based; conditions: MCF7, 24 h; outline: as §3
[11] = Toxicity in athymic Balb/c mouse assessed as body weight loss at 15 mg/kg, ip administered every 2 days for 18 days; type: organism-based; conditions: in vivo
Outline: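 Male athymic BALB/c-nu mice bearing subcutaneous PC3M-luc-C6 xenografts, n = 5 per group. Dosing was 15 mg/kg i.p. every 2 days for 18 days versus placebo and docetaxel 15 mg/kg groups. Body weight was recorded over the treatment period.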

PC-3 [12] = experiment: Cytotoxicity in human PC3 cells assessed as reduction in cell viability after 24 hrs in presence of AcT-D by MTT assay; type: functional, cell-based
Outline: (§6)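 PC3 cells pretreated with 10 μM actinomycin D or 5 μM cycloheximide, then treated with compound for 24 h. Viability by MTT at 570 nm. Vacuolation imaged by phase-contrast microscopy.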

PC-3M [13] = experiment: Antitumor activity against human PC3M-lluc-C6 cells xenografted in athymic Balb/c mouse assessed as tumor growth inhibition at 15 mg/kg, ip administered every 2 days for 18 days; type: functional; conditions: read-out: TGI
PC-3 [14] = experiment: Cytotoxicity in human PC3 cells assessed as reduction in cell viability after 24 hrs in presence of CHX by MTT assay; type: functional, cell-based; outline: as §6
PC-3 [15] = experiment: Induction of apoptosis in human PC3 cells assessed as necrotic cells at 2 uM after 24 hrs by Annexin V-FITC/propidium iodide based flow cytometric analysis (reference value: 1.1 %); type: functional; outline: as §2
PC-3M [16] = experiment: Antitumor activity against human PC3M-lluc-C6 cells xenografted in athymic Balb/c mouse assessed as decrease in tumor burden by measuring photon intensity at 15 mg/kg, ip measured on day 18 by bioluminescence method (reference value: 2.332 x 10^10 photons/s/cm2); type: functional
PC-3 [17] = experiment: Induction of cell cycle arrest in human PC3 cells assessed as accumulation in G0/G1 phase at 1 uM after 24 hrs by […]propidium iodide based flow cytometric analysis (reference value: 43.5 to 62.5 %); type: functional
PC-3 [18] = experiment: Induction of cell cycle arrest in human PC3 cells assessed as accumulation in S phase at 0.5 uM after 24 hrs by […]propidium iodide based flow cytometric analysis (reference value: 21 to 31.6 %); type: functional
PC-3 [19] = experiment: Cytotoxicity against human PC3 cells transfected with LC3-targeting siRNA assessed as reduction in cell viability at 1 uM after 24 hrs by Western blot analysis; type: functional, cell-based
Outline: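 PC3 cells plated at 20−30% confluence and transfected 24 h later with 50 nM LC3-targeting or scramble siRNA. After 48 h, cells were exposed to 1 μM compound for a further 24 h. Read-out by Western blot and phase-contrast imaging.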

PC-3 [20] = experiment: Growth inhibition of human PC3 cells at IC30 in presence of bortezomib by MTT assay; type: functional, cell-based; outline: as §5
PC-3M [21] = experiment: Induction of immature autophagy i in human PC3M-lluc-C6 cells xenografted in athymic Balb/c mouse assessed as increase in LC3 protein levels at 15 mg/kg, ip administered every 2 days for 18 days by Western blot and immunohistochemical staining method; type: functional, organism-based
Outline: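 Male athymic BALB/c-nu mice (6 weeks) carried subcutaneous right-flank PC3M-luc-C6 xenografts (5 × 10^6 cells). At ~0.1 cm3 they were grouped (n = 5) and given 15 mg/kg i.p. suspension every 2 days; placebo and docetaxel 15 mg/kg were controls. Tumors were analyzed by Western blot and by immunohistochemistry (anti-LC3 1:800, anti-p62 1:500, overnight 4 °C, HRP/DAB, hematoxylin counterstain).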

What does the source list for Cc1cc(C)cc(COc2cc3c(cc2OCc2cc(C)cc(C)c2)[C@@H]2C[C@H](O)C[C@@H](C)N2CC3)c1 (racemic)?
Activity (PC-3 [1]): Active; Activity (PC-3 [2]): inactive; Activity (PC-3 [3]): Active; Activity (PC-3 [4]): 1.2%; IC50 (MDA-MB-231): 820 nM; Activity (PC-3 [5]): inactive; Activity (PC-3 [6]): 20.5%; IC50 (K562): 1440 nM; Activity (PC-3 [7]): Active; Activity (PC-3 [8]): 10.8 - 12.3%; Activity (PC-3 [9]): inactive; CI (PC-3 [10]): 0.1 - 0.3; IC50 (MCF7): 510 nM; Activity [11]: 16.3 g; Activity (PC-3 [12]): inactive; inhibition in vivo at 15 mg/kg (PC-3M [13]): 40.5%; Activity (PC-3 [14]): inactive; Activity (PC-3 [15]): 3.1%; Activity (PC-3M [16]): 1.766 ×10⁹ /s/cm2; Activity (PC-3 [17]): 65.1 - 78%; Activity (PC-3 [18]): 16.1 - 21.3%; Activity (PC-3 [19]): inactive; growth inhibition (GI) (PC-3 [20]): Active; Activity (PC-3M [21]): Active

Source: ChEMBL document CHEMBL4425094, “Novel Benzo[a]quinolizidine Analogs Induce Cancer Cell Death through Paraptosis and Apoptosis” (J Med Chem, 2016)
